{"data": "Measured values collected from several papers", "RPS6KA5": "Ribosomal protein S6 kinase alpha-5 (RPS6KA5, Homo sapiens, UniProt O75582)", "RPS6KA5 C-terminal kinase domain": "Ribosomal protein S6 kinase alpha-5, C-terminal kinase domain (RPS6KA5, Homo sapiens, UniProt O75582)", "RPS6KA5 N-terminal kinase domain": "Ribosomal protein S6 kinase alpha-5, N-terminal kinase domain (RPS6KA5, Homo sapiens, UniProt O75582)", "note": "Compare with care: the assays were run in different laboratories."}
{"SMILES": "C#Cc1n[nH]c2c(-c3cn([C@@H](C)c4ccccn4)c(=O)[nH]c3=O)cc(F)cc12", "target": "RPS6KA5", "assay": "enzyme activity, inhibitor", "setting": "0.1 µM", "endpoint": "inhibition", "value": "2%"}
{"SMILES": "Cn1cc(-c2cccc(N3CCc4c(sc5c4CC(C)(C)C5)C3=O)c2CO)cc(Nc2ccncn2)c1=O", "target": "RPS6KA5", "assay": "enzyme activity, inhibitor", "setting": "1 µM", "endpoint": "inhibition", "value": "2%"}
{"SMILES": "N#CC1(c2ccccn2)CCN(Cc2cc(C(=O)O)c(=O)n3ccccc23)CC1", "target": "RPS6KA5 C-terminal kinase domain", "assay": "cell-free assay, competition with immobilised ligand", "setting": "1 µM", "endpoint": "remaining binding", "value": "83%"}
{"SMILES": "O=c1[nH]c2ccccc2n1C1CCN(Cc2ccc(-c3[nH]c4cc5ncnc5cc4nc3-c3ccccc3)cc2)CC1", "target": "RPS6KA5", "assay": "cell-free assay", "setting": "0.5 µM", "endpoint": "remaining signal", "value": "103%"}
{"SMILES": "Cn1cc(-c2cc(F)cc(N3CCn4c(cc5c4CCCC5)C3=O)c2CO)cc(Nc2ccc(N3CCN(C4COC4)CC3)cn2)c1=O", "target": "RPS6KA5", "assay": "enzyme activity, inhibitor", "setting": "0.1 µM", "endpoint": "inhibition", "value": "13%"}
{"SMILES": "C#Cc1n[nH]c2c(-c3cn([C@@H](C)c4ccccc4)c(=O)[nH]c3=O)cc(F)cc12", "target": "RPS6KA5", "assay": "enzyme activity, inhibitor", "setting": "0.1 µM", "endpoint": "inhibition", "value": "-1.9%"}
{"SMILES": "Cn1cncc1[C@@](O)(COc1ccc(C#N)cc1-c1ccc(OC(F)(F)F)cc1)c1ccc(C#N)cc1", "target": "RPS6KA5 N-terminal kinase domain", "assay": "cell-free assay, competition with immobilised ligand", "setting": "1 µM", "endpoint": "remaining binding", "value": "88%"}
{"SMILES": "Cc1nn(C)cc1-c1nc2c(N3CCN(Cc4ccc(Cl)cc4)CC3)c(Cl)cnc2[nH]1", "target": "RPS6KA5 C-terminal kinase domain", "assay": "binding, competition with immobilised ligand", "setting": "1 µM", "endpoint": "remaining binding", "value": "100%"}
{"SMILES": "CC(C)(C)c1cc(C=C(C#N)C#N)cc(Br)c1O", "target": "RPS6KA5", "assay": "enzyme activity, inhibitor", "setting": "0.5 µM", "endpoint": "remaining activity", "value": "108%"}
{"SMILES": "Nc1ncc(-c2nc(N3CCOCC3)nc(N3CCOCC3)n2)c(C(F)F)n1", "target": "RPS6KA5 N-terminal kinase domain", "assay": "binding, competition with immobilised ligand", "setting": "10 µM", "endpoint": "remaining binding", "value": "88%"}
